The values that follow come from ChEMBL document CHEMBL3526127, “Absorption, elimination, and metabolism of CS-1036, a novel α-amylase inhibitor in rats and monkeys, and the relationship between gastrointestinal distribution and suppression of glucose absorption” (Drug Metab Dispos, 2013).

Structures are written as SMILES.

Data set [1] has as its system Rattus norvegicus. In words: Total drug excretion in bile duct cannulated F344 rat at 1 mg/kg, iv administered as single dose after 0 to 48 hrs by scintillation counting method. It is filed as ADME, organism-based. More on the design: dose 1 mg/kg, route intravenous. The note with it: in vivo. The procedure, abridged:
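Under ether anesthesia, the common bile duct of fasted F344 rats was cannulated. After recovery, rats received 1 mg/kg (41.9 µCi/kg) of the 14C-labelled compound iv or by oral gavage (n = 4). They were kept in Bollman cages, and bile was collected at 0–6, 6–24, 24–30 and 30–48 h at 4°C. Radioactivity was measured by liquid scintillation counting as % of dose.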

For data set [2], the system named is Cynomolgus monkey. The data set is described as follows: Total drug excretion in cynomolgus monkey at 3 mg/kg, iv administered as single dose after 0 to 48 hrs by scintillation counting method. It is filed as ADME, organism-based, Macaca fascicularis. More on the design: dose 3 mg/kg, route intravenous. The note with it: in vivo. The procedure, abridged:
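Fasted male cynomolgus monkeys (n = 4) were dosed with 14C-labelled drug at 3 mg/kg, iv via saphenous vein (191 µCi/kg) or orally by stomach catheter (156.5 µCi/kg). Urine, feces and cage-wash water were collected to 336 h. Radioactivity was measured by liquid scintillation counting, with feces homogenized in water, and expressed as % of dose.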

A short description of data set [3]: Drug metabolism in human liver S9 fractions at 0.42 uCi/ml assessed as metabolite formation in presence of NADPH after 1 hr at 37 degC by LC-MS/MS method. The note with it: s9, 1 h. It is filed as ADME, subcellular, Liver S9 fraction.
A short description of data set [4]: Drug metabolism in rat liver S9 fractions at 0.42 uCi/ml assessed as metabolite formation in presence of NADPH after 1 hr at 37 degC by LC-MS/MS method. It is filed as ADME, subcellular, Liver S9 fraction. The note with it: s9, 1 h.
Data set [5] is described as follows: Drug excretion in F344 rat urine at 1 mg/kg, po administered as single dose after 0 to 48 hrs by scintillation counting method. It is filed as ADME, organism-based. On the set-up: dose 1 mg/kg, route oral. The note with it: in vivo. The procedure, abridged:
(§1)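 Fasted F344 rats (152–156 g iv via tail vein; 154–159 g oral; n = 4) received [14C]-labelled drug at 1 mg/kg (41.9 µCi/kg). Animals were kept in metabolic cages; urine and feces were collected to 168 h, and expired CO2 was trapped in 2-aminoethanol/2-methoxyethanol (1:1) to 48 h. Samples were counted by liquid scintillation (feces homogenized). Results are % of dose, mean ± S.D.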

Data set [6] in a line: Drug metabolism in rat intestinal […] S9 fractions at 0.42 uCi/ml assessed as metabolite formation in presence of NADPH after 1 hr at 37 degC by LC-MS/MS method. It is filed as ADME, subcellular. The note with it: s9, 1 h.
Data set [7] in a line: Drug excretion in F344 rat expired air at 1 mg/kg, po administered as single dose after 0 to 48 hrs by scintillation counting method. It is filed as ADME, organism-based. On the set-up: dose 1 mg/kg, route oral. The note with it: in vivo. The procedure, abridged:
as §1

Data set [8] can be described thus: Ratio of drug level in blood to plasma in human after 5 mins. It is filed as ADME.
Data set [9] in a line: Drug excretion in cynomolgus monkey urine at 3 mg/kg, po administered as single dose after 0 to 336 hrs by scintillation counting method. Format: ADME, organism-based, Macaca fascicularis. More on the design: dose 3 mg/kg, route oral. The note with it: in vivo.
Data set [10] relates to Cynomolgus monkey. In words: Drug excretion in cynomolgus monkey assessed as drug level found during cage washing at 3 mg/kg, iv administered as single dose after 0 to 48 hrs by scintillation counting method. Format: ADME, organism-based, Macaca fascicularis. More on the design: dose 3 mg/kg, route intravenous. The note with it: in vivo. The procedure, abridged: (§2)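 Fasted cynomolgus monkeys (n = 4) received [14C]-labelled drug at 3 mg/kg, iv via saphenous vein (191 µCi/kg) or orally by stomach catheter (156.5 µCi/kg). Urine, feces and water cage-wash were collected to 336 h. Samples were counted by liquid scintillation; feces were homogenized in 4-fold water. Results are % of dose, mean ± S.D.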

Data set [11] relates to Cynomolgus monkey. The data set is described as follows: Drug excretion in cynomolgus monkey assessed as drug level found during cage washing at 3 mg/kg, po administered as single dose after 0 to 48 hrs by scintillation counting method. On the set-up: dose 3 mg/kg, route oral. It is filed as ADME, organism-based, Macaca fascicularis. The note with it: in vivo. The procedure, abridged: as §2

A short description of data set [12]: Drug metabolism in F344 rat feces assessed as 1,4-dideoxy-1,4-imino-D-arabinitol formation by LC-MS/MS method. It is filed as ADME, tissue-based.
The subject of data set [13] is Rattus norvegicus. The data set is described as follows: Total drug excretion in F344 rat at 1 mg/kg, po administered as single dose after 0 to 48 hrs by scintillation counting method. Format: ADME, organism-based. On the set-up: dose 1 mg/kg, route oral. The note with it: in vivo. The procedure, abridged: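 Fasted F344 rats (n = 4) received [14C]-labelled drug at 1 mg/kg (41.9 µCi/kg), iv via tail vein or oral. They were housed in metabolic cages. Urine and feces were collected to 168 h, and expired CO2 was trapped in 2-aminoethanol/2-methoxyethanol to 48 h. Radioactivity was counted by liquid scintillation, feces after homogenization. Results are % of dose.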

Data set [14] is described as follows: AUClast in cynomolgus monkey at 1 mg/kg, po administered as single dose by LC-MS/MS method. It is filed as ADME, organism-based, Macaca fascicularis. On the set-up: time 0 - last, dose 1 mg/kg, route oral. The note with it: plasma. The procedure, abridged: (§3)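 Fasted male F344 rats (146–185 g) or male cynomolgus monkeys (3.48–4.29 kg), n = 4 per dose, given single iv or oral dose of 0.3, 1.0, 3.0 or 10.0 mg/kg; monkeys dosed with 2-week washouts. Blood sampled to 48 h; plasma stored frozen. LC-MS/MS with deuterated internal standard. Noncompartmental analysis: AUClast by trapezoidal rule; AUC0–inf = AUClast + Ctz/terminal rate constant; mean ± S.D.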

Data set [15] is described as follows: AUC (0 to infinity) in cynomolgus monkey at 1 mg/kg, iv administered as single dose by LC-MS/MS method. It is filed as ADME, organism-based, Macaca fascicularis. On the set-up: time infinity, dose 1 mg/kg, route intravenous. The note with it: plasma. The procedure, abridged:
as §3

Data set [16] is described as follows: Volume of distribution at steady state in F344 rat at 0.3 mg/kg, iv administered as single dose by LC-MS/MS method. The note with it: in vivo, read-out: Vdss. Format: ADME, organism-based. On the set-up: dose 0.3 mg/kg, route intravenous. The procedure, abridged: (§4)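 Male F344 rats (146–185 g) and male cynomolgus monkeys (3.48–4.29 kg), n = 4 each, fasted overnight, received single iv or oral doses of 0.3, 1.0, 3.0 or 10.0 mg/kg. Monkeys had 2-week washouts between doses. Plasma was sampled to 48 h and assayed by LC-MS/MS with deuterated internal standard. Noncompartmental analysis: tmax observed; t1/2 by regression on ≥3 terminal log points; Vss = dose·AUMC/(AUC0–inf)²; Foral = oral/iv AUC0–inf at the same dose.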

The nature of data set [17]: AUClast in F344 rat at 3 mg/kg, po administered as single dose by LC-MS/MS method. The note with it: plasma. More on the design: time 0 - last, dose 3 mg/kg, route oral. Format: ADME, organism-based. The procedure, abridged:
as §3

Data set [18] can be described thus: AUC (0 to infinity) in cynomolgus monkey at 3 mg/kg, po administered as single dose by LC-MS/MS method. The note with it: plasma. Format: ADME, organism-based, Macaca fascicularis. More on the design: dose 3 mg/kg, route oral, time infinity. The procedure, abridged: as §3
A short description of data set [19]: Half life in F344 rat at 1 mg/kg, po administered as single dose by LC-MS/MS method. It is filed as ADME, organism-based. The note with it: in vivo. On the set-up: dose 1 mg/kg, route oral.
A short description of data set [20]: AUC (0 to infinity) in F344 rat at 3 mg/kg, iv administered as single dose by LC-MS/MS method. Format: ADME, organism-based. More on the design: time infinity, dose 3 mg/kg, route intravenous. The note with it: plasma. The procedure, abridged:
as §3

Data set [21] can be described thus: Tmax in cynomolgus monkey at 1 mg/kg, po administered as single dose by LC-MS/MS method. Format: ADME, organism-based, Macaca fascicularis. More on the design: dose 1 mg/kg, route oral. The note with it: in vivo. The procedure, abridged: as §4
A short description of data set [22]: Oral bioavailability in F344 rat at 0.3 mg/kg administered as single dose by LC-MS/MS method. The note with it: in vivo. It is filed as ADME, organism-based. The procedure, abridged:
as §4

A short description of data set [23]: Tmax in F344 rat at 10 mg/kg, po administered as single dose by LC-MS/MS method. It is filed as ADME, organism-based. More on the design: dose 10 mg/kg, route oral. The note with it: in vivo. The procedure, abridged: as §4
The nature of data set [24]: AUClast in cynomolgus monkey at 0.3 mg/kg, po administered as single dose by LC-MS/MS method. On the set-up: dose 0.3 mg/kg, route oral, time 0 - last. The note with it: plasma. It is filed as ADME, organism-based, Macaca fascicularis. The procedure, abridged:
as §3

As for `C[C@H]1O[C@@H](O[C@H]2[C@H](O)[C@@H](O)[C@@H](O[14C@H]3[14C@H](O)[14CH2]N[14C@@H]3[14CH2]O)O[C@@H]2CO)[C@H](O)[C@@H](O)[C@@H]1O`, the Drug excretion with Rattus norvegicus [1] came to 0.37%; in the data set with Cynomolgus monkey [2], 94.29%; in data set [5], 13.34%; in data set [7] it was 2.34%; in [9] it was 5.67%; with Cynomolgus monkey [10], 13.7%. Moreover, the results for the Drug excretion in the data set on Cynomolgus monkey [11] and with Rattus norvegicus [13] were 0.76% and 93.26%, respectively. The Drug metabolism result in [3] is “metabolite_not_detected”; in [4], “metabolite_not_detected”; in data set [6] it was “metabolite_not_detected”; in data set [12], “metabolite_detected”. Besides, in data set [8], the blood plasma ratio at 5 min came to 0.521.

The AUC(0-t) is the area under the concentration-time curve up to a stated or last time point. As usually defined, the AUC(0-inf) is total exposure, with the tail of the curve extrapolated. For orientation: half-life means how long it takes for the measured level to halve. For orientation: Tmax means the time at which the peak concentration occurs. The bioavailability is dose-corrected exposure relative to a reference, in per cent. As to `C[C@H]1O[C@@H](O[C@H]2[C@H](O)[C@@H](O)[C@@H](O[C@H]3[C@H](O)CN[C@@H]3CO)O[C@@H]2CO)[C@H](O)[C@@H](O)[C@@H]1O`, the AUC(0-t) in [14] is 52 ng·h/mL; in [17], 324 ng·h/mL; in data set [24], 15 ng·h/mL. Besides, the AUC(0-inf) in data set [15] was 5890 ng·h/mL; in data set [18] it was 191 ng·h/mL; in data set [20] it was 18800 ng·h/mL. Moreover, the Vd in [16] is 0.218 L/kg. The half-life in data set [19] was 1.81 h. Further, the time of peak concentration (Tmax) in data set [21] stood at 1.75 h; in data set [23], 0.438 h. This compound also gave a bioavailability in [22] of 2.44%.
